The source made the active and inactive calls. The calls are words filed in the database; no cut-off is given here.
What was measured:
[1] = molecular target: T1, Intestinal-type alkaline phosphatase (Bos taurus, UniProt P19111); test: Inhibition of bovine intestinal alkaline phosphatase using para-nitrophenylphosphate as substrate preincubated for 10 mins at pH 10.4 followed by substrate addition
[2] = molecular target: T1, Intestinal-type alkaline phosphatase; test: Inhibition of bovine intestinal alkaline phosphatase using para-nitrophenylphosphate as substrate preincubated for 10 mins at pH 7.8 followed by substrate addition
[3] = molecular target: T2, Alkaline phosphatase, placental type (Homo sapiens, UniProt P05187); test: Inhibition of human placental alkaline phosphatase using para-nitrophenylphosphate as substrate preincubated for 10 mins at pH 10.4 followed by substrate addition
T2 sequence (P05187 whole entry): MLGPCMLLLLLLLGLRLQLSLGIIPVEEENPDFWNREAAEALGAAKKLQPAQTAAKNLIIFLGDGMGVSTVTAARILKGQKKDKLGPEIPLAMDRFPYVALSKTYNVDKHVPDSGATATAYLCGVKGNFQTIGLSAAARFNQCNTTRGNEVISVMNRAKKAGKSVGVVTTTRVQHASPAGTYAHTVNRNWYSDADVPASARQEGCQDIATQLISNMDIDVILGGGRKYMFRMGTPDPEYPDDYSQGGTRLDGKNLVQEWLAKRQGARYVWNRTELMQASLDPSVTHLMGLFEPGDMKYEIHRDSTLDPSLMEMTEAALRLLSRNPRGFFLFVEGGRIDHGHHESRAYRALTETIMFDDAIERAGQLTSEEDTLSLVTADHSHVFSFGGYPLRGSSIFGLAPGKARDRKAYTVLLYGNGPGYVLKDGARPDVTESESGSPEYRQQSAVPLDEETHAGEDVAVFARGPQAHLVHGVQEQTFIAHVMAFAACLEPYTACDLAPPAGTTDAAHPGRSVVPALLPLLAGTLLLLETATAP

[4] = Inhibition of porcine kidney TNAP using para-nitrophenylphosphate as substrate preincubated for 10 mins at pH 7.8 followed by substrate addition
[5] = Inhibition of porcine kidney TNAP using para-nitrophenylphosphate as substrate preincubated for 10 mins at pH 10.4 followed by substrate addition
[6] = molecular target: T2, Alkaline phosphatase, placental type; test: Inhibition of human placental alkaline phosphatase using para-nitrophenylphosphate as substrate preincubated for 10 mins at pH 7.8 followed by substrate addition
[7] = molecular target: T3, Alkaline phosphatase, tissue-nonspecific isozyme (Mus musculus) (UniProt P09242); conditions: C57BL/6J, 10 to 40 uM
T3 sequence (whole entry): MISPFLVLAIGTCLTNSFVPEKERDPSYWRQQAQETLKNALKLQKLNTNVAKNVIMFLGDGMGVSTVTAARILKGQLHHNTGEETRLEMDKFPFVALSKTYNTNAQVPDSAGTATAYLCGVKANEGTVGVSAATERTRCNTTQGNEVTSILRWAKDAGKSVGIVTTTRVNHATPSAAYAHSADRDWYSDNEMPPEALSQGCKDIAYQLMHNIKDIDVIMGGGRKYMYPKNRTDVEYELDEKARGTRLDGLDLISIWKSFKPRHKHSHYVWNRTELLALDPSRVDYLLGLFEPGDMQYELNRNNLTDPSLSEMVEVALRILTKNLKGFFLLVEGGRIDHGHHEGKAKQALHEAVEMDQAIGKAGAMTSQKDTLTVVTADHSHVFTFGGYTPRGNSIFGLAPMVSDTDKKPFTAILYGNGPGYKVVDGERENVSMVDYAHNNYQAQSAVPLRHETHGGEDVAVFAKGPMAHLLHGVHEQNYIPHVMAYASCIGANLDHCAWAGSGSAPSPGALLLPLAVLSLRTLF

[8] = Inhibition of porcine kidney TNAP using para-nitrophenylphosphate as substrate preincubated for 10 mins at pH 7.8 followed by substrate addition; parameters: species or system Sus scrofa
[9] = Cytotoxicity against mouse MOVAS1 cells assessed as reduction in cell viability at 10 to 40 uM after 3 days by MTT assay; assay type: cell-based; conditions: movas1, 72 h
Summary of the method: (§1)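 Cells (human osteoblast-like Saos-2 and MG63, mouse vascular smooth muscle line MOVAS-1, mouse primary osteoblasts) were incubated with or without inhibitor for 3 days. Viability was read by MTT assay.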

[10] = Cytotoxicity against human MG63 cells assessed as reduction in cell viability at 10 to 40 uM after 3 days by MTT assay; assay type: cell-based; conditions: mg-63, 72 h; summary of the method: as §1
[11] = molecular target: T4, Alkaline phosphatase, tissue-nonspecific isozyme (Homo sapiens) (UniProt P05186); test: Inhibition of TNAP in human Saos2 cells assessed as reduction of ascorbic acid and beta-glycerophosphate-induced mineralization at 20 to 40 uM after 6 days by alizarin red-s staining based assay; assay type: cell-based; conditions: SAOS-2
T4 sequence (whole entry): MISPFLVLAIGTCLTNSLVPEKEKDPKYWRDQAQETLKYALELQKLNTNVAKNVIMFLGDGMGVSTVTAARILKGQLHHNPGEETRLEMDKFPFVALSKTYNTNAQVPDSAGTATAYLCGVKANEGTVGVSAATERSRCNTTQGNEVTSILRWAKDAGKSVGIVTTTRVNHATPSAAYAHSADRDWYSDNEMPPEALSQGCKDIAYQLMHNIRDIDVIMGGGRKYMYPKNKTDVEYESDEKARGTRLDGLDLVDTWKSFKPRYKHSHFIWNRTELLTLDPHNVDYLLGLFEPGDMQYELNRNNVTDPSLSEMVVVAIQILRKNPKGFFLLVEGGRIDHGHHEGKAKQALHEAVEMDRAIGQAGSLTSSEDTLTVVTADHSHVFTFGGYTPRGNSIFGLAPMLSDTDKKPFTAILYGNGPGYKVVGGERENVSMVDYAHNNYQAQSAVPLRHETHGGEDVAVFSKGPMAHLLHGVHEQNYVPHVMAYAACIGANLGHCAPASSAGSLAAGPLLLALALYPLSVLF
Summary of the method: (§2)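 Saos-2 cells and mouse primary osteoblasts received ascorbic acid plus β-glycerophosphate to stimulate differentiation and mineralization, with or without inhibitor. Mineral was quantified by Alizarin Red-S staining and expressed as percent of a control containing DMSO 0.1% (mL:mL) without inhibitor. Experiments were repeated in triplicate for each inhibitor (n = 9).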

[12] = Cytotoxicity against human Saos2 cells assessed as reduction in cell viability at 10 to 40 uM after 3 days by MTT assay; assay type: cell-based; conditions: saos-2, 72 h; summary of the method: as §1
[13] = molecular target: T3, Alkaline phosphatase, tissue-nonspecific isozyme (Mus musculus); test: Inhibition of TNAP in C57BL/6J mouse primary osteoblasts assessed as reduction of ascorbic acid and beta-glycerophosphate-induced mineralization at 10 uM after 6 days by alizarin red-s staining based assay relative to control; summary of the method: as §2
Sus scrofa = species: Sus scrofa; test: Uncompetitive inhibition of porcine kidney TNAP using para-nitrophenylphosphate as substrate preincubated for 10 mins at pH 7.8 to 10.4 followed by substrate addition
[14] = Cytotoxicity against mouse primary osteoblasts assessed as reduction in cell viability at 10 to 40 uM after 3 days by MTT assay; assay type: cell-based; conditions: osteoblast, 72 h; summary of the method: as §1

T1 sequence (P19111 whole entry): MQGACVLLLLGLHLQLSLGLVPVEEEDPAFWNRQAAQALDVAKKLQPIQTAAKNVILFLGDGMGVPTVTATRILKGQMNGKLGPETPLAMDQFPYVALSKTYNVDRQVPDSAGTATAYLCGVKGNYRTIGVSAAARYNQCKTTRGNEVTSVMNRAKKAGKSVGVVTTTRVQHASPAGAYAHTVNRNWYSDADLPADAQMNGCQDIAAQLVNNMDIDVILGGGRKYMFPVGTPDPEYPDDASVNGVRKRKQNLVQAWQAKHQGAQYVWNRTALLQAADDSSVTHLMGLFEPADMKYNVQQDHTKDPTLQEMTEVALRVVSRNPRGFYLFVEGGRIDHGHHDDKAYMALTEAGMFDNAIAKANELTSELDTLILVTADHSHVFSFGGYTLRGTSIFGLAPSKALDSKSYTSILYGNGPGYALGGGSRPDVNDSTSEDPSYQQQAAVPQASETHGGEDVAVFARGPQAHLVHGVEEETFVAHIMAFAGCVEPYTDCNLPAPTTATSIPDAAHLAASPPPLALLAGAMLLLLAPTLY

IC50 [1] [µM]	IC50 [2] [µM]	IC50 [3] [µM]	IC50 [4] [µM]	IC50 [5] [µM]	IC50 [6] [µM]	inhibition [7]	Ki [8] [µM]	inhibition [11]	inhibition [13] [%]	inhibition (Sus scrofa)	Structure (SMILES)	Activity [9]	Activity [10]	Activity [12]	Activity [14]
> 400	> 400	> 400	> 400	> 400	> 400						N=c1sccn1CC(=O)c1cc2ccccc2o1				
> 400	> 400	> 400	256	41	> 400	inactive	47				c1ccc([C@H]2CN3CCSC3=N2)cc1 [LEVAMISOLE]				
> 400	> 400	> 400	124	28	> 400		32	Active	20	Active	C1=CN2CC(c3cc4ccccc4o3)N=C2S1 (centres undefined)	Non-toxic	Non-toxic	Non-toxic	Non-toxic
> 400	> 400	> 400	> 400	> 400	> 400						N=c1sccn1CC(O)c1cc2ccccc2o1 (centres undefined)				

Reference: ChEMBL document CHEMBL3774359, “Synthesis of benzofuran derivatives as selective inhibitors of tissue-nonspecific alkaline phosphatase: effects on cell toxicity and osteoblast-induced mineralization” (Bioorg Med Chem Lett, 2016)
